Measured values taken from ChEMBL document CHEMBL1144562, “Synthesis of a new class of 2-anilino substituted nicotinyl arylsulfonylhydrazides as potential anticancer and antibacterial agents” (2007).
Values after ≈ are worked out from the molar mass of the structure shown.

How the values were obtained:
Type in all cases: functional
[1] = tested on: Bacillus subtilis; experiment: Antibacterial activity against Bacillus subtilis MTCC 441 after 18 hrs; settings: MTCC 441, 18 h
In short: (§1)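 Disc diffusion (Kirby–Bauer) on Mueller-Hinton agar inoculated with fresh bacteria at 1-5 × 10^4 cfu mL-1. Compounds were dissolved in DMF at a range of concentrations, and discs were placed in triplicate. Plates were incubated at 30 °C for 18 h. MIC was taken as the lowest concentration giving no visible bacterial growth on the plate.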

[2] = tested on: Pseudomonas aeruginosa; experiment: Antibacterial activity against Pseudomonas aeruginosa MTCC 424 after 18 hrs; settings: MTCC 424, 18 h; in short: as §1
[3] = tested on: Escherichia coli; experiment: Antibacterial activity against Escherichia coli MTCC 448 after 18 hrs; settings: MTCC 448, 18 h; in short: as §1
[4] = tested on: Vibrio; experiment: Antibacterial activity against Vibrio species after 18 hrs; in short: as §1
[5] = tested on: Staphylococcus epidermidis; experiment: Antibacterial activity against Staphylococcus epidermidis MTCC 435 after 18 hrs; settings: MTCC 435, 18 h; in short: as §1

**Q.** Which results are given for `O=C(NNS(=O)(=O)c1ccc(F)cc1)c1cccnc1Nc1ccc(F)cc1`?
**A.** MIC [1]: 10 µg/mL (≈ 24.7 µM); MIC [2]: > 25 µg/mL; MIC [3]: 13 µg/mL (≈ 32.1 µM); MIC [4]: 22 µg/mL (≈ 54.4 µM); MIC [5]: 20 µg/mL (≈ 49.5 µM)

**Q.** Which results are given for `COc1ccc(Nc2ncccc2C(=O)NNS(=O)(=O)c2ccc(C)cc2)cc1`?
**A.** MIC [1]: 8 µg/mL (≈ 19.4 µM); MIC [2]: > 25 µg/mL; MIC [3]: 15 µg/mL (≈ 36.4 µM); MIC [4]: 19 µg/mL (≈ 46.1 µM); MIC [5]: 17 µg/mL (≈ 41.2 µM)

**Q.** With `O=C(NNS(=O)(=O)c1ccccc1)c1cccnc1Nc1ccccc1` as the compound, how does the MIC [1] read?
**A.** 17 µg/mL (≈ 46.1 µM)

**Q.** What about the MIC [2] of the same compound?
**A.** > 25 µg/mL

**Q.** And the MIC [3]?
**A.** 20 µg/mL (≈ 54.3 µM)

**Q.** What about the MIC [4] of the same compound?
**A.** 20 µg/mL (≈ 54.3 µM)

**Q.** And the MIC [5]?
**A.** 21 µg/mL (≈ 57 µM)

**Q.** How did the MIC [1] turn out when `CC(=O)Nc1ccc(S(=O)(=O)NNC(=O)c2cccnc2Nc2ccc(F)cc2)cc1` was run?
**A.** 16 µg/mL (≈ 36.1 µM)

**Q.** And the MIC [2]?
**A.** > 25 µg/mL

**Q.** And the MIC [3]?
**A.** 20 µg/mL (≈ 45.1 µM)

**Q.** And the MIC [4]?
**A.** 22 µg/mL (≈ 49.6 µM)

**Q.** And the MIC [5]?
**A.** 19 µg/mL (≈ 42.8 µM)

**Q.** `Cc1ccc(S(=O)(=O)NNC(=O)c2cccnc2Nc2ccc(Cl)cc2)cc1` was tested. Which MIC [1] did it give?
**A.** 9 µg/mL (≈ 21.6 µM)

**Q.** And the MIC [2]?
**A.** > 25 µg/mL

**Q.** What about the MIC [3] of the same compound?
**A.** 16 µg/mL (≈ 38.4 µM)

**Q.** And the MIC [4]?
**A.** 23 µg/mL (≈ 55.2 µM)

**Q.** And the MIC [5]?
**A.** 14 µg/mL (≈ 33.6 µM)

**Q.** What does the source list for `O=C(NNS(=O)(=O)c1ccc(Cl)cc1)c1cccnc1Nc1ccc(F)cc1`?
**A.** MIC [1]: 10 µg/mL (≈ 23.8 µM); MIC [2]: > 25 µg/mL; MIC [3]: 18 µg/mL (≈ 42.8 µM); MIC [4]: 21 µg/mL (≈ 49.9 µM); MIC [5]: 16 µg/mL (≈ 38 µM)

**Q.** Which MIC [1] does the source give for `Nc1ccc(S(=O)(=O)Nc2ncccn2)cc1` [SULFADIAZINE] here?
**A.** 18 µg/mL (≈ 71.9 µM)

**Q.** What about the MIC [2] of the same compound?
**A.** 22 µg/mL (≈ 87.9 µM)

**Q.** And the MIC [3]?
**A.** 15 µg/mL (≈ 59.9 µM)

**Q.** And the MIC [4]?
**A.** 13 µg/mL (≈ 51.9 µM)

**Q.** What about the MIC [5] of the same compound?
**A.** 20 µg/mL (≈ 79.9 µM)

**Q.** How did the MIC [1] turn out when `Nc1ccc(S(N)(=O)=O)cc1` [SULFANILAMIDE] was run?
**A.** > 128 µg/mL

**Q.** What about the MIC [2] of the same compound?
**A.** > 512 µg/mL

**Q.** What about the MIC [3] of the same compound?
**A.** > 128 µg/mL

**Q.** And the MIC [4]?
**A.** > 512 µg/mL

**Q.** What about the MIC [5] of the same compound?
**A.** > 512 µg/mL
